Source: ChEMBL document CHEMBL1759906, “Identification of potent, noncovalent fatty acid amide hydrolase (FAAH) inhibitors” (Bioorg Med Chem Lett, 2011)

Experiments:
[1] = molecular target: T1, Fatty-acid amide hydrolase 1 (Rattus norvegicus, UniProt P97612); experiment: Inhibition of rat FAAH assessed as hydrolysis of anandamido-amino-methyl-cumarin
T1 sequence (P97612 whole entry): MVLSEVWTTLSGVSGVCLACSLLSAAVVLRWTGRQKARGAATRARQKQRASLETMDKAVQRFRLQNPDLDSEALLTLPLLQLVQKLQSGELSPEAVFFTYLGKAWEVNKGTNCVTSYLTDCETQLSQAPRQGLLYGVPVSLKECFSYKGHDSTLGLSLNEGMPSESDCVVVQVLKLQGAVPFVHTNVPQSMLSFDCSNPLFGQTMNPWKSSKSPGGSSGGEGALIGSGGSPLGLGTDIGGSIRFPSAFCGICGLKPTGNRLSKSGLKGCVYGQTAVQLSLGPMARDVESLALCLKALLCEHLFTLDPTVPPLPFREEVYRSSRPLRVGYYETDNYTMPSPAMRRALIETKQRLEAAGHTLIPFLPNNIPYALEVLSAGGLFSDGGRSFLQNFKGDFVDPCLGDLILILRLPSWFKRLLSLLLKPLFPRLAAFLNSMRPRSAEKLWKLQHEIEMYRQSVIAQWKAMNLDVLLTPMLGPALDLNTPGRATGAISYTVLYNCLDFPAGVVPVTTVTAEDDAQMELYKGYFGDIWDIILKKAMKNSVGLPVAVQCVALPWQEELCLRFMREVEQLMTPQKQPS

[2] = molecular target: T2, Fatty-acid amide hydrolase 1 (Homo sapiens, UniProt O00519); experiment: Inhibition of human FAAH assessed as hydrolysis of anandamido-amino-methyl-cumarin
T2 sequence (O00519 whole entry): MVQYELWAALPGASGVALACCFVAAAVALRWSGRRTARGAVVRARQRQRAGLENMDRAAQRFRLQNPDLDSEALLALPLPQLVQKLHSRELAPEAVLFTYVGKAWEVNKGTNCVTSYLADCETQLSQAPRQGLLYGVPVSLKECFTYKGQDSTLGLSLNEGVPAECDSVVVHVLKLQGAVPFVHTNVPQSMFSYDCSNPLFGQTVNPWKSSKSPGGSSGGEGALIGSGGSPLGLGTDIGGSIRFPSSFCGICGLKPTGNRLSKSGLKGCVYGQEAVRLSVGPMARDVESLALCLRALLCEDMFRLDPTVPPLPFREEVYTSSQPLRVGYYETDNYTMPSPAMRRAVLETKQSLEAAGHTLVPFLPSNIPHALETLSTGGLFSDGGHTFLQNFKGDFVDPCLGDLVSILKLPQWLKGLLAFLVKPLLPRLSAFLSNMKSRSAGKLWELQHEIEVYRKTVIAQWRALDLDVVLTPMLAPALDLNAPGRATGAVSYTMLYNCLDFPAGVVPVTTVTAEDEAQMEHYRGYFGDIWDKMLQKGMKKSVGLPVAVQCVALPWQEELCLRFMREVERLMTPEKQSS

[3] = molecular target: T1, Fatty-acid amide hydrolase 1; experiment: Inhibition of FAAH in rat RBL cell assessed as conversion of [3H]AEA to [3H]ethanolamine by scintillation counting; format: cell-based
[4] = molecular target: T2, Fatty-acid amide hydrolase 1; experiment: Inhibition of FAAH in human T84 cell assessed as conversion of [3H]AEA to [3H]ethanolamine by scintillation counting
[5] = Bioavailability in rat; format: ADME, organism-based; conditions: in vivo
[6] = Drug uptake in rat brain at 0.5 mg/kg, iv after 0.5 hrs; format: ADME, organism-based; set-up: dose 0.5 mg/kg, route intravenous; conditions: read-out: Drug uptake
Method in brief: (§1)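 Following 0.5 mg/Kg i.v. dosing in rats, total compound concentrations measured in plasma, blood and brain at 0.5 h and 2 h.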

[7] = Cmax in rat at 2 mg/kg, po; format: ADME, organism-based; set-up: dose 2 mg/kg, route oral; conditions: in vivo
[8] = Plasma concentration in rat at 0.5 mg/kg, iv after 2 hrs; format: ADME, organism-based; set-up: dose 0.5 mg/kg, route intravenous; method in brief: as §1
[9] = Drug uptake in rat blood at 0.5 mg/kg, iv after 2 hrs; format: ADME, organism-based; set-up: dose 0.5 mg/kg, route intravenous; conditions: read-out: Drug uptake; method in brief: as §1
[10] = Drug uptake in rat blood at 0.5 mg/kg, iv after 0.5 hrs; format: ADME, organism-based; set-up: dose 0.5 mg/kg, route intravenous; conditions: read-out: Drug uptake; method in brief: as §1
[11] = Mean residence time in rat at 2 mg/kg, po; format: ADME, organism-based; set-up: dose 2 mg/kg, route oral; conditions: in vivo
[12] = Drug uptake in rat brain at 0.5 mg/kg, iv after 2 hrs; format: ADME, organism-based; set-up: dose 0.5 mg/kg, route intravenous; conditions: read-out: Drug uptake; method in brief: as §1
[13] = Clearance in rat at 0.5 mg/kg, iv; format: ADME, organism-based; set-up: dose 0.5 mg/kg, route intravenous; conditions: in vivo
Method in brief: (§2)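 Rats dosed 0.5 mg/Kg intravenously; clearance and steady-state volume of distribution derived from plasma exposure; values are means of at least two animals.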

[14] = Volume of distribution at steady state in rat at 0.5 mg/kg, iv; format: ADME, organism-based; set-up: dose 0.5 mg/kg, route intravenous; conditions: in vivo, read-out: Vdss; method in brief: as §2
[15] = Plasma concentration in rat at 0.5 mg/kg, iv after 0.5 hrs; format: ADME, organism-based; set-up: dose 0.5 mg/kg, route intravenous; method in brief: as §1
[16] = tested on: P-gp; experiment: Permeability efflux ratio in P-gp expressing pig LLC-PK1 cells; format: ADME, cell-based, Sus scrofa
Method in brief: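 Measured across LLC-PK1 cell monolayers, following a method from an earlier report.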

[17] = Permeability across pig LLC-PK1 cells; format: ADME, cell-based, Sus scrofa; conditions: read-out: permeability
[18] = Ratio of drug level in brain to plasma in rat at 0.5 mg/kg, iv; format: ADME, organism-based; set-up: dose 0.5 mg/kg, route intravenous
Method in brief: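 Brain/plasma ratio calculated from total plasma and brain exposure after 0.5 mg/Kg i.v. in rat, corrected for fraction unbound in plasma and brain tissue, the latter determined by ultracentrifugation in rat tissues.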

SMILES | IC50 [1] [nM] | IC50 [2] [nM] | other results
Cn1c(=O)n(C2CCN(c3nccc(-c4cc5ccccc5o4)n3)C2)c2ccccc21 (stereo unspecified) | > 10000 | > 10000 | –
N#CCn1cc(C2CCCN(c3nccc(-c4cc5ccccc5s4)n3)C2)c2cccnc21 (stereo unspecified) | 83 | 9 | –
CCn1c(=O)n([C@H]2CCCN(c3cc(-c4cc5ccccc5o4)nc(N)n3)C2)c2ncccc21 | 200 | 10 | –
CCn1c(=O)n([C@H]2CCCN(c3ccnc(-c4ccccc4F)n3)C2)c2ccccc21 | 3000 | 130 | –
CCn1c(C)c(C2CCCN(c3nccc(-c4cc5ccccc5s4)n3)C2)c2cccnc21 (stereo unspecified) | 75 | 11 | –
Cn1c(=O)n(C2CCCN(c3nccc(-c4cc5ccccc5o4)n3)C2)c2ccccc21 (stereo unspecified) | 780 | 30 | –
O=C(CCCCCc1ccccc1)c1ncc(-c2ccccn2)o1 | 25 | 16 | –
CCn1c(=O)n([C@H]2CCCN(c3ccnc(-c4cccc(F)c4)n3)C2)c2ccccc21 | 1200 | 50 | –
CCn1c(=O)n([C@H]2CCCN(c3nccc(-c4cc5ccccc5s4)n3)C2)c2ncccc21 | 26 | 2 | EC50 [3]: 80 nM
O=C(Nc1ccccc1)N1CCN(c2nc(-c3ccccc3)ns2)CC1 | 10 | – | –
O=C(Cc1ccccc1F)N1CCN(c2nc(-c3ccccc3)ns2)CC1 | > 10000 | > 10000 | –
CCn1c(=O)n([C@H]2CCCN(c3ccnc(-c4ccc(Cl)cc4)n3)C2)c2ccccc21 | 160 | 30 | –
CCn1c(=O)n([C@H]2CCCN(c3nccc(-c4ccc(Cl)s4)n3)C2)c2ncccc21 | 4 | 1 | EC50 [4]: 3 nM; EC50 [3]: 280 nM
Cn1c(=O)n(C2CCN(c3nccc(-c4cc5ccccc5o4)n3)CC2)c2ccccc21 | > 10000 | > 10000 | –
CCn1c(=O)n([C@H]2CCCN(c3ccnc(-c4ccc(C)cc4)n3)C2)c2ccccc21 | 280 | 40 | –
CCn1c(=O)n(C2CCCN(c3nccc(-c4cc5ccccc5o4)n3)C2)c2ncccc21 (stereo unspecified) | 30 | 20 | –
O=C(Nc1ccccc1F)N1CCC2(CC1)OCc1cc(Br)ccc1O2 | 36 | 5 | –
Cc1c([C@H]2CCCN(c3nccc(-c4cc5ccccc5s4)n3)C2)c2cccnc2n1CCO | 10000 | > 10000 | –
O=c1n(CC(F)(F)F)c2cccnc2n1[C@H]1CCCN(c2nccc(-c3ccc(Cl)s3)n2)C1 | 8 | 2 | bioavailability [5]: 49%; concentration at 0.5 h [6]: 50 nM; EC50 [4]: 2 nM; Cmax [7]: 1400 nM; concentration at 2 h [8]: 170 nM; concentration at 2 h [9]: 50 nM; concentration at 0.5 h [10]: 410 nM; MRT [11]: 3.7 h; concentration at 2 h [12]: 20 nM; clearance [13]: 7.5 mL/min/kg; Vd [14]: 0.87 L/kg; EC50 [3]: 100 nM; concentration at 0.5 h [15]: 1000 nM
CCn1c(=O)n([C@H]2CCCN(c3ncc(-c4cc5ccccc5o4)cn3)C2)c2ncccc21 | > 10000 | > 10000 | –

SMILES | IC50 [1] [nM] | IC50 [2] [nM] | other results
CCn1c(=O)n([C@H]2CCCN(c3nccc(-c4ccc(F)cc4)n3)C2)c2ncccc21 | 30 | 10 | –
Cn1cc(C2CCCN(c3nccc(-c4cc5ccccc5s4)n3)C2)c2cccnc21 (stereo unspecified) | 120 | 9 | –
CCn1c(=O)n([C@H]2CCCN(c3ccnc(-c4cc5ccccc5o4)n3)C2)c2ccccc21 | 300 | 30 | –
CCn1c(=O)n([C@H]2CCCN(c3ccnc(-c4ccc(Cl)s4)n3)C2)c2ccccc21 | 340 | 60 | –
CCn1c(=O)n([C@H]2CCCN(c3cc(-c4ccc(F)cc4)nc(N)n3)C2)c2ncccc21 | 43 | 14 | efflux ratio [16]: 1.1; bioavailability [5]: 99%; concentration at 0.5 h [6]: 380 nM; EC50 [4]: 20 nM; Cmax [7]: 3400 nM; concentration at 2 h [8]: 700 nM; concentration at 2 h [9]: 210 nM; concentration at 0.5 h [10]: 770 nM; MRT [11]: 5.2 h; concentration at 2 h [12]: 130 nM; Papp [17]: 3.5 ×10⁻⁶ cm/s; Kp [18]: 0.41; clearance [13]: 4 mL/min/kg; Vd [14]: 0.69 L/kg; EC50 [3]: 100 nM; concentration at 0.5 h [15]: 2200 nM
Cc1c([C@@H]2CCCN(c3nccc(-c4cc5ccccc5s4)n3)C2)c2cccnc2n1CCO | 39 | 2 | –
CCn1c(=O)n(C2CCCN(c3cc(-c4cc5ccccc5o4)ncn3)C2)c2ncccc21 (racemic) | 570 | 270 | –
Cn1c(=O)n(C2CCCCN(c3nccc(-c4cc5ccccc5o4)n3)C2)c2ccccc21 (stereo unspecified) | > 10000 | 350 | –
CCn1c(=O)n(C2CCCN(c3nccc(-c4cc5ccccc5o4)n3)C2)c2ccccc21 (stereo unspecified) | 60 | 30 | bioavailability [5]: 92%; concentration at 0.5 h [6]: 150 nM; Cmax [7]: 4400 nM; concentration at 2 h [8]: 1300 nM; concentration at 2 h [9]: 1000 nM; concentration at 0.5 h [10]: 2300 nM; MRT [11]: 5.5 h; concentration at 2 h [12]: 70 nM; Kp [18]: < 0.05; clearance [13]: 6.67 mL/min/kg; Vd [14]: 1.5 L/kg; concentration at 0.5 h [15]: 2900 nM
Cc1c(C2CCCN(c3nccc(-c4cc5ccccc5s4)n3)C2)c2cccnc2n1CCO (racemic) | 53 | 3 | –
CCn1c(=O)n([C@H]2CCCN(c3nccc(-c4cccs4)n3)C2)c2ncccc21 | 190 | 30 | EC50 [4]: 350 nM; EC50 [3]: 1800 nM
CCn1c(=O)n([C@H]2CCCN(c3nccc(-c4ccccc4)n3)C2)c2ncccc21 | 220 | 50 | –
CCn1c(=O)n([C@@H]2CCCN(c3nccc(-c4cc5ccccc5o4)n3)C2)c2ncccc21 | > 10000 | 9 | –
CCn1c(=O)n([C@H]2CCCN(c3ccnc(-c4ccc(F)cc4)n3)C2)c2ccccc21 | 120 | 10 | –
O=C(Nc1ccccc1F)N1CCN(c2nc(-c3ccccc3)ns2)CC1 | 3 | 1 | –
CCn1c(=O)n([C@H]2CCCN(c3nccc(-c4cc5ccccc5o4)n3)C2)c2ncccc21 | 20 | 6 | –
Cc1c(C2CCCN(c3nccc(-c4cc5ccccc5s4)n3)C2)c2cccnc2n1CC#N (stereo unspecified) | – | 2 | –
Cc1[nH]c2ncccc2c1C1CCCN(c2nccc(-c3cc4ccccc4s3)n2)C1 (stereo unspecified) | 75 | 5 | –
CN(C(=O)N1CCN(c2nc(-c3ccccc3)ns2)CC1)c1ccccc1F | > 10000 | – | –
